The values below come from publication PMC4358770 (Journal of medicinal chemistry, 2010).

Each structure is given as a SMILES string.

In general, half-life refers to how long it takes for the measured level to halve. High values mean slow decline, low ones rapid decline.

One series concerns the target T1, NTPDase8 (Homo sapiens, UniProt Q5MY95).
T1 sequence (Q5MY95 1-495): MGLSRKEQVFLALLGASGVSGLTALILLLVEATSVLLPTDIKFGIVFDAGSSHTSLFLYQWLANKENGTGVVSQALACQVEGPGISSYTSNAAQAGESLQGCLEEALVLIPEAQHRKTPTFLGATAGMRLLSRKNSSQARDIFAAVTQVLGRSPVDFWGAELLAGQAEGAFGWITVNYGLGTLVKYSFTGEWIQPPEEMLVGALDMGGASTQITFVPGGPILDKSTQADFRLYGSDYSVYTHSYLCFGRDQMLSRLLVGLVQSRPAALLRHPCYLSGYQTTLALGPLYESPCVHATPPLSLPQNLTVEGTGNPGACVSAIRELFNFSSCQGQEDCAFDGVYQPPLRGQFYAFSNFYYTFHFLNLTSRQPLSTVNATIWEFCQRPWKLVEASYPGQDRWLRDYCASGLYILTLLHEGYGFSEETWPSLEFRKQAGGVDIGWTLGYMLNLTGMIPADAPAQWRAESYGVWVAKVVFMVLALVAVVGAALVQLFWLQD
In words: NTPDase8 hydrolysis assay. Format: in vitro ADME. To be noted: 100 μM ATP (100% reference). Put shortly:
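Enzymes were transiently expressed in COS-7 cells. Crude protein extracts were made by sonication, 300g clearing at 4 °C and storage at −80 °C, with protein measured by Bradford. Extract was preincubated 3 min at 37 °C in Tris-Ringer buffer, pH 7.4. […] Activity of untransfected-cell extract was subtracted.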

A further series concerns the target T2, human NPP1 (Homo sapiens, UniProt P22413).
T2 sequence (P22413 1-925): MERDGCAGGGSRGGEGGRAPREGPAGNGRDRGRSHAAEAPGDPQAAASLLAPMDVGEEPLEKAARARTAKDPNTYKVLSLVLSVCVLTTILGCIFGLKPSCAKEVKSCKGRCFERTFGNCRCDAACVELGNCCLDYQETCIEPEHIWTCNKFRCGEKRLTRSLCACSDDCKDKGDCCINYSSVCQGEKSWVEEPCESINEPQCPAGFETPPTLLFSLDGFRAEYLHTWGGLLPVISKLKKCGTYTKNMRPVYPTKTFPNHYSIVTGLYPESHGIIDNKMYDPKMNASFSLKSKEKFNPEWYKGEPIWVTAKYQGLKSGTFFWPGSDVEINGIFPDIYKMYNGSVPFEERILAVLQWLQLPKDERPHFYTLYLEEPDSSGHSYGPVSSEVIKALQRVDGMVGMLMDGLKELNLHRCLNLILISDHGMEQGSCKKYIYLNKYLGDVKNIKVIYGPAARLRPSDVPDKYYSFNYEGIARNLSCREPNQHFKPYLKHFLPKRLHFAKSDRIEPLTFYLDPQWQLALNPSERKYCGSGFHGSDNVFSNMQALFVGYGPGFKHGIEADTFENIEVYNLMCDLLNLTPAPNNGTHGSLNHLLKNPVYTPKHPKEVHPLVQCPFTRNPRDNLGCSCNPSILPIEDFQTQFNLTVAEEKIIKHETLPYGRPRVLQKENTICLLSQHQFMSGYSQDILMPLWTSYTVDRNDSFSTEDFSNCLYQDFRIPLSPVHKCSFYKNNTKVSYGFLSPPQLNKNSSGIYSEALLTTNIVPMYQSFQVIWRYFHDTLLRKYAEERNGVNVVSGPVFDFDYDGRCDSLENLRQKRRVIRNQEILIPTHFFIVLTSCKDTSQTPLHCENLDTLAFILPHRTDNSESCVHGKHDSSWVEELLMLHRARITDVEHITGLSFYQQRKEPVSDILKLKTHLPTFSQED
In words: NPP1 hydrolysis assay. The series is classed as in vitro ADME. Particulars: 100 μM ATP (100% reference).

A further series concerns the target T3, human NPP3 (Homo sapiens, UniProt O14638).
T3 sequence (O14638 1-875): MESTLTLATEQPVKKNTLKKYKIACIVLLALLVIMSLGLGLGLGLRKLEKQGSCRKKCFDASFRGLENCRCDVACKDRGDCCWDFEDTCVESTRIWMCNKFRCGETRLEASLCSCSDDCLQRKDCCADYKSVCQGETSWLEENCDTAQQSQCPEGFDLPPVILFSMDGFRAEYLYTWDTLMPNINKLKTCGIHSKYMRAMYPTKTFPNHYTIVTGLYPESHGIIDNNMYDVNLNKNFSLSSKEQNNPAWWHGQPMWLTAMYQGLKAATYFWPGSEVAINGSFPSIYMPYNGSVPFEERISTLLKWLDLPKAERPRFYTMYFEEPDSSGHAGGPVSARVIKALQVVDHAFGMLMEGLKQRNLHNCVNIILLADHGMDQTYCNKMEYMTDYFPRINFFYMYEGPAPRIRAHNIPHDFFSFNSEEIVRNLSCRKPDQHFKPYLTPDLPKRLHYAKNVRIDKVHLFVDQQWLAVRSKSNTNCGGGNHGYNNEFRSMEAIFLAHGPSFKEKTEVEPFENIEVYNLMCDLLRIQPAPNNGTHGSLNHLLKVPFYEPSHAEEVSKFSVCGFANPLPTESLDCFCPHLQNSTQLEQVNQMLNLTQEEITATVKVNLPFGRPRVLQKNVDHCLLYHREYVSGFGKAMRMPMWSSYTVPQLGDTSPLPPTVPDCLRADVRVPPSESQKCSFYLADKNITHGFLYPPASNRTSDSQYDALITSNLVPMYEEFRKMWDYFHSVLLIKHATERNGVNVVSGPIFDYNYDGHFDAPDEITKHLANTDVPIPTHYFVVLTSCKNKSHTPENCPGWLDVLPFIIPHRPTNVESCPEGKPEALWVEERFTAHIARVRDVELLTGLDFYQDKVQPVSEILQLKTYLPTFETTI
In words: NPP3 hydrolysis assay. Particulars: 100 μM ATP (100% reference). The series is classed as in vitro ADME.

Series [1] is described as follows: pKa and ionization of the terminal phosphate/phosphonate. The series is classed as physicochemical. To be noted: pH 7.4, terminal phosphate/phosphonate.
The conditions of series [2]: cited from earlier work.
For the next series, the system named is rabbit IOP. To be noted: topically applied to New Zealand white rabbits; cited from earlier work.
The target of the next series is alkaline phosphatase (Bos taurus, UniProt P19111). In words: Hydrolysis by alkaline phosphatase. To be noted: bovine, calf intestine alkaline phosphatase, pH 9.8.
Series [3] has as its target calf intestine alkaline phosphatase (Bos taurus, UniProt P19111). Nature of the series: Hydrolysis by alkaline phosphatase. Particulars: 0.2 mg analogue/77.5 μL, 12.5 units of AP, 37 °C, 3 h.

Chain of alkaline phosphatase (P19111 20-533): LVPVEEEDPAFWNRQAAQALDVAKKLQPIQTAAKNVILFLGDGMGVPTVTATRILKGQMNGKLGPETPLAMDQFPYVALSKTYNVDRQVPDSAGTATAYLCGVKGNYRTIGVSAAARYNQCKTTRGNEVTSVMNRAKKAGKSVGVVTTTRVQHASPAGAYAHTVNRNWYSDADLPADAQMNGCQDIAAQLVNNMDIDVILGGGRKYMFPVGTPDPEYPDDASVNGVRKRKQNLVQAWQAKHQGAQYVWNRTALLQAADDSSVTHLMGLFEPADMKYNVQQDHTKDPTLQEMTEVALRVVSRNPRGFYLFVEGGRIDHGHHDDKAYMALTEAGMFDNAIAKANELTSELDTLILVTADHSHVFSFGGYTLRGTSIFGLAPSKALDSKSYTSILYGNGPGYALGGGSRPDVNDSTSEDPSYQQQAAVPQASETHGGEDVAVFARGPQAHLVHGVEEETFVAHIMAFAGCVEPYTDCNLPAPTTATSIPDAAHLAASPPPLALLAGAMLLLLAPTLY
Chain of calf intestine alkaline phosphatase (P19111 20-533): as above

As for `Nc1ncnc2c1ncn2[C@@H]1O[C@H](COP(=O)(O)OP(=O)(O)OP(=O)(O)O)[C@@H](O)[C@H]1O` [ATP], the “hydrolysis rate by NTPDase8” value on NTPDase8 is on record as 229 ± 20 nmol Pi·min^−1·mg protein^−1. For the same compound, at human NPP1, the “hydrolysis rate by NPP1” value is 619 nmol nucl·min^−1·mg protein^−1. Moreover, the “hydrolysis rate by NPP3” value at human NPP3 is on record as 245 nmol nucl·min^−1·mg protein^−1. In addition, the “fraction ionized at physiological pH” value in series [1] turned out to be 91%. In addition, the “t1/2 in human blood serum” value in series [2] is 3.6 h. Besides, the “effect on IOP (increase or reduction)” value in the series on rabbit IOP is given as “reduced”. Further, at alkaline phosphatase, the half-life at 2.58 mg/mL was 1.4 h. Moreover, the “degradation by alkaline phosphatase after 3 h” value in series [3] amounted to 96%.
